Compound activity from PubChem BioAssay.
This is a sample that favours compounds with a hit; in the whole collection about 5.5% have one here.
Yeast growth inh: chemicals that inhibit yeast BB579 growth in restrictive medium (lifespan-shortening candidates) | inhibition, % at 10 µM | S. cerevisiae BB579 growth, OD615, 48 h | 0.51% of 140,000 active;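 active = inhibition above a set limit, 3 SD over the mean compound inhibition, cut at about 44% in these data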
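System: Saccharomyces cerevisiae DeaD strain BB579, replicative lifespan model yeast. Buffer or medium: restrictive glucose-based CSMM-D medium. Doses: one dose, 10 µM compound with 0.25% DMSO. Timing: 4 h preincubation and 48 h exposure at 30 °C. Detection: turbidity as optical density at 615 nm. Benchmarks: amphotericin B 10 µg/mL, positive.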
RAM inhibit: yeast RAM network inhibition | S. cerevisiae dse1pr::URA3 reporter, 5-FOA growth OD615, 2 d; analog-sensitive cbk1-as2 kinase mutant strain | inhibition, % at 50 µM | 1.8% of 190,000 active | AID 868;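 active = inhibition above a set limit, 3 SD over mean compound inhibition, cut at about 8.4% in these data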;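 also: 0% = DMSO-only wells with no growth and 100% = 10 µM 1-NA-PP1 full growth; inhibition rescues growth on 5-FOA so higher OD means more RAM inhibition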
Yeast life ext: yeast lifespan extension; inhibition of the nicotinamide effect, % at 10 µM; S. cerevisiae growth with nicotinamide, OD615; deaD strain in restrictive glucose medium; AID 775; 0.68% of 130,000 active;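 active = inhibition above a set limit, placed 3 SD over the median of all compounds, cut at about 26% in these data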;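 also: 0% = nicotinamide-treated wells and 100% = cells grown without nicotinamide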
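Measured by: optical density (absorbance) at 615 nm; System: modified budding yeast, DeaD strain; Medium: restrictive CSMM-D dextrose medium; Timing: 4 h preincubation then 48 h treatment at 30 °C.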
KCC2 mod: modulates chloride dependent transport by human KCC2; Q9H2X9; KCC2 cells, thallium flux FluoZin-2 fluorescence; B-score of Tl+ flux slope (higher = more flux/activation; lower = inhibition) at 10 µM; 2.2% of 190,000 active; AID 1456;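 active = thallium flux slope and its plate-corrected score both differing from the plate sample mean at a set confidence after two filtering rounds, in either direction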;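 also: slope of fluorescence scaled to starting intensity during 10 to 20 s after thallium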
Target sequence (Q9H2X9 whole entry, looked up): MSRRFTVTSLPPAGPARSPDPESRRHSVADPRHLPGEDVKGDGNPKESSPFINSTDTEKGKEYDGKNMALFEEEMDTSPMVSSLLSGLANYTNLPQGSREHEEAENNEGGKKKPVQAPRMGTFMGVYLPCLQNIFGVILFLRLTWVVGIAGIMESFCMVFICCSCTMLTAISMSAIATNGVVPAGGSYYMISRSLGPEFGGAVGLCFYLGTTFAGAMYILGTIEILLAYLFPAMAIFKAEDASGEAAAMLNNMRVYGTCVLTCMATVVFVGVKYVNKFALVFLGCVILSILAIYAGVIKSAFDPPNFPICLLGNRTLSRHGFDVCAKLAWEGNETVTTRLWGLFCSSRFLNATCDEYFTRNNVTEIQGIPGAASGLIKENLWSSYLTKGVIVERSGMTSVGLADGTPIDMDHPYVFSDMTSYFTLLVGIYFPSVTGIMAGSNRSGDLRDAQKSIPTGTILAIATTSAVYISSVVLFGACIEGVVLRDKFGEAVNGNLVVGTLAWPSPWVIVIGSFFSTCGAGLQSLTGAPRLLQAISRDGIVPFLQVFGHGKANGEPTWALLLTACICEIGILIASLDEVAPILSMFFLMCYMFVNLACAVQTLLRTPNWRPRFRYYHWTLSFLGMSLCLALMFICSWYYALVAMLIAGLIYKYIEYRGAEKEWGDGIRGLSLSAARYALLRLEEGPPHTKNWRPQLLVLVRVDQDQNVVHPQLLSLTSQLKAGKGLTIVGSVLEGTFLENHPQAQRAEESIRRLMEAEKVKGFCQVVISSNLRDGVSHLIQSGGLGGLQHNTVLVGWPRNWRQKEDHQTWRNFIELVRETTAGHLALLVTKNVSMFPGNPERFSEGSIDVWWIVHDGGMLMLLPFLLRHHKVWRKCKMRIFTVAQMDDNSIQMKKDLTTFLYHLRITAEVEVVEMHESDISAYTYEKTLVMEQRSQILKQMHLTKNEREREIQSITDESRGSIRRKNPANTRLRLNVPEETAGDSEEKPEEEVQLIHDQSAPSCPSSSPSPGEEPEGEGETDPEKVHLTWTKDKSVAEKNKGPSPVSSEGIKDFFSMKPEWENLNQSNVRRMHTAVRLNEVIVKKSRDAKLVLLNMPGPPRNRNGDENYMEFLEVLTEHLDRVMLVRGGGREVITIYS
WT yeast gro inh: growth inhibition of WT yeast, mitochondrial fusion screen. mitochondrial fusion phenotypic screen, WT strain. inhibition, % at 10 µM. 2.1% of 190,000 active. AID 1362; in the data active = inhibition above about 58%; tested in S. cerevisiae
KCC2 secondary: KCC2 (human) modulation, secondary assay. shares compounds with KCC2 mod. HEK293-KCC2, thallium flux, FluoZin2 fluorescence; hits give high values. normalised thallium flux (F/F0 slope) at 10 µM. 15% of 3,700 active. AID 1713;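 active = thallium flux slope above the same plate's solvent-only control mean plus 3 SD; inconclusive = the two replicate wells disagree; inactive = no significant difference from solvent-only control wells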
KCC2 bumet counter: thallium flux persisting under bumetanide in KCC2 cells, counter-screen secondary assay; shares compounds with KCC2 mod; HEK293-KCC2 + bumetanide/ouabain, thallium flux FluoZin2; hits give high values; normalized thallium flux at 10 µM; 49% of 3,700 active; AID 1714;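 active = thallium entry rate above the same plate's blocked-transporter control wells by more than 3 SD; inconclusive = the two repeat wells disagree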;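 also: raw slope of fluorescence over initial fluorescence between 10 and 20 s after thallium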
KCC2 secondary2: KCC2 (human) modulation, second secondary assay | shares compounds with KCC2 mod | HEK293-KCC2, thallium flux FluoZin2 fluorescence; actives lie on both sides; F/F0 rise rate, 10–20 s post-thallium | normalized thallium flux at 10 µM | 23% of 3,700 active;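 active = thallium flux slope more than 3 SD above or below the plate's solvent-only control mean, mostly below; inconclusive = the two repeat wells disagreed; inactive = no significant shift from solvent-only controls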;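 also: raw slope with 0.1% DMSO as baseline and bumetanide as block control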
HEK counter1: acts in parental HEK cells, KCC2 counter-screen | shares compounds with KCC2 mod | thallium flux rate (normalised fluorescence) at 10 µM | HEK293 parental cells, thallium flux FluoZin2, ouabain; baseline-ratio fluorescence slope, 10–20 s after thallium | AID 1716 | 46% of 3,700 active;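 active = thallium flux rate significantly above the same plate's solvent-only control wells, beyond their mean plus 3 SD; inconclusive = the two replicate wells gave conflicting results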
KCC2 ouabain: modulates human KCC2 on retest with ouabain; HEK293-KCC2, thallium flux FluoZin2 fluorescence; bidirectional: low = inhibitor, high = activator; 48% of 3,700 active; shares compounds with KCC2 mod; raw Tl+ flux slope (below DMSO = inhibition, above = activation) at 10 µM; AID 1717;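 active = thallium flux slope beyond 3 SD from same-plate DMSO control mean in most replicates, usually higher, sometimes lower; inconclusive = repeat tests gave conflicting results; inactive = no significant difference from controls in most replicates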;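 also: slope of initial-normalized fluorescence between seconds 10 and 20 after thallium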
HEK counter2: acts in parental HEK cells, second KCC2 counter-screen; 33% of 3,700 active; AID 1718; thallium flux slope at 10 µM; HEK293 parental, thallium flux FluoZin-2 fluorescence slope; shares compounds with KCC2 mod;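 active = thallium flux slope above the same plate's solvent-control mean plus 3 SD in both duplicate wells; inconclusive = duplicate wells that disagreed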;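 also: run without ouabain in cells lacking the KCC2 cotransporter; slope of fluorescence scaled to its starting value between 10 and 20 s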
* marks the source's active call; other numbers are inactive results; ? = inconclusive; . = no result given.

SMILES	Yeast growth inh	RAM inhibit	Yeast life ext	KCC2 mod	WT yeast gro inh	KCC2 secondary	KCC2 bumet counter	KCC2 secondary2	HEK counter1	KCC2 ouabain	HEK counter2
Cc1ccc(NC(=S)NC(=O)c2ccc(Br)o2)c(C)c1	.	4.7	.	54.7*	10.1	0.0212*	0.132*	0.0437*	0.0689*	0.114*	0.0181*
COc1ccc(-n2c(Cc3cccn3C)nnc2SCC(=O)Nc2ccc(F)cc2)cc1	35.2	6.7	-6.0	-3.11*	0.9	0.00888	0.00502	0.0355	0.00722	0.019	0.0115
c1ccc(CNc2ncnc3sc4c(c23)CCC4)nc1	-15.5	0.1	-14.8	-4.24*	0.3	0.00974	0.00491	0.0322	0.0059*	0.0206	0.01
CN(C)CC(O)COc1cccc(OCC(O)CN(C)C)c1 (stereo not drawn)	-46.0	1.2	-7.6	.	-11.2	0.00752	0.00442	0.031	0.00795	0.0197	0.0102
CS(=O)(=O)N(CC(=O)NCc1ccncc1)c1cc(Cl)ccc1Cl	.	0.1	.	1.27	-7.7	.	.	.	.	.	.
CCOc1ccc(-c2nc(C#N)c(N3CCN(Cc4ccccc4)CC3)o2)cc1	-15.4	1.0	-17.2	-4.28*	-1.9	0.00781	0.00661	0.0271	0.00711	0.0232*	0.0101
CC(NC(=O)Nc1cccc([N+](=O)[O-])c1)(C(F)(F)F)C(F)(F)F	4.0	0.8	-25.7	-1.05	2.9	.	.	.	.	.	.
Cc1ccc(-c2ccc(CCC(=O)O)n2C(C)C)cc1	-1.8	1.3	2.3	-4.35*	-7.5	0.0092	0.00671	0.0294	0.00682	0.0209	0.00959
O=C(N/N=C/c1ccc(OCc2ccccc2)cc1)c1cc[n+](Cc2ccccc2)cc1	-13.8	1.9	-2.0	-3.45*	0.9	0.00583	?	0.0241*	0.00787	?	0.0117
CCCN(C(=O)CSc1cc(-c2ccccc2)c2ccc(OC)cc2n1)C1CCS(=O)(=O)C1 (stereo not drawn)	3.6	3.3	-4.8	-0.0684	39.3	.	.	.	.	.	.
Cc1nn(-c2ccccc2)nc1C(=O)NNC(=O)c1ccc(C(F)(F)F)cc1	.	.	.	21.6*	.	0.0227*	0.0973*	0.0345	0.0352*	0.0551*	0.0168*
CC(C(=O)N1CCOCC1)N1C(=O)c2cccc3cccc(c23)C1=O (stereo not drawn)	.	1.4	.	0.959	-1.3	.	.	.	.	.	.
CSc1nnc(-c2cc[n+](C)cc2)n1CCO	-2.6	-0.9	3.7	1.7	18.4	.	.	.	.	.	.
Cc1onc(-c2ccccc2Cl)c1C(=O)NC(=S)Nc1ccccc1F	.	11.2*	.	54.4*	70.5*	0.0146*	0.0985*	0.0348	0.044*	0.0407*	0.0135*
Cn1cc(C=O)c2ccccc21	.	-0.1	.	-0.882	28.0	.	.	.	.	.	.
Oc1csc(Cc2nc(-c3ccc(-c4ccccc4)cc3)cs2)n1	-3.6	4.7	-11.1	.	6.3	.	.	.	.	.	.
O=C(NCCN=C1NS(=O)(=O)c2ccccc21)c1ccc2nccnc2c1	-26.9	1.9	-15.3	-0.18	4.1	.	.	.	.	.	.
COc1ccc(OC)c(N/C(C)=C/C(=O)c2ccc(Br)cc2)c1	.	-0.1	.	-0.0388	21.7	.	.	.	.	.	.
CN(C)S(=O)(=O)c1cc(NC(=O)CSc2ncc(C(F)(F)F)cc2Cl)ccc1Cl	-18.7	3.6	1.2	49.7*	12.4	0.00781	0.00473	?	0.00755	0.0187	0.0108
C/C(=N\NC(=O)c1nc2ccccn2c1C)c1cc2ccccc2o1	.	0.9	.	15.7*	-10.6	0.00643	0.0654*	0.0471*	0.0358*	0.0499*	0.0391*
CC(NC(=O)C(C)(C)C)C(c1cccs1)N1CCOCC1 (stereo not drawn)	.	.	.	0.51	.	.	.	.	.	.	.
S=c1[nH]nc(COc2ccc(Cl)cc2)n1Cc1ccco1	.	2.5	.	10.1*	31.0	0.00959	0.0571*	0.0289	0.0119*	0.0277*	?
FC(F)(F)c1ccc(Cl)c(NC(=S)NC2CC2)c1	-41.4	0.1	-3.8	4.17*	-2.3	0.0116	0.00712	0.0365	0.00747	0.0238	0.0103
CN(Cc1ccccc1)C(=O)COC(=O)c1ccc(Cl)c(N)c1	4.9	0.7	-6.3	-3.92*	-2.9	0.00728	0.00569	0.0369	0.00403	0.0158*	0.0104
Clc1ccc(-c2c(C3=NCCCN3)nnn2-c2ccc(Cl)cc2)cc1	.	.	.	-0.86	.	.	.	.	.	.	.
SMILES	Yeast growth inh	RAM inhibit	Yeast life ext	KCC2 mod	WT yeast gro inh	KCC2 secondary	KCC2 bumet counter	KCC2 secondary2	HEK counter1	KCC2 ouabain	HEK counter2
COc1ccc(S(=O)(=O)Nc2ccc3ccccc3c2)cc1C	-34.3	5.2	-5.6	0.367	78.7	.	.	.	.	.	.
O=C(Nc1nc(COc2ccccc2)cs1)C1CCC1	-13.4	2.5	.	-4.34*	-9.4	0.00926	0.00714	?	0.00679	0.0133*	?
CC(=O)NCCOC(=O)Nc1ccncc1	-19.1	2.3	1.1	1.62	8.4	.	.	.	.	.	.
CC(=O)Nc1ccccc1/C=C/c1ccc2c(C)ccc(O)c2n1	-6.0	0.9	-2.8	-1.25	15.8	.	.	.	.	.	.
CCC(Sc1nc2c(c(=O)n1CC)SC(C)C2)C(=O)OC (stereo not drawn)	-4.4	1.7	-6.5	.	15.4	.	.	.	.	.	.
O=C(Nc1nnc(SCc2ccc(F)cc2)s1)c1ccccn1	.	-1.6	.	43.9*	66.5	0.00658	0.0394*	?	0.0355*	0.0359*	0.0272*
Cc1cc(NC(=O)CSc2nc3cc(Cl)ccc3s2)no1	-1.9	3.9	-11.3	0.854	8.1	.	.	.	.	.	.
COc1ccc(OC)c(-n2nnnc2SCC(=O)NCCc2ccccc2)c1	-31.7	2.3	-0.5	.	.	0.00657	0.00506	?	0.00732	0.0173	0.011
O=C(CCc1ccccc1)NNC(=S)NC(=O)c1ccccc1	69.1*	-0.7	-12.2	9.95*	42.3	0.0253*	0.061*	0.0371	0.0299*	0.0514*	0.0151*
O=C(N/N=C/c1ccccn1)c1cc(-c2ccc(Cl)cc2)nc2ccccc12	-55.5	0.5	-1.7	7.5*	61.6	?	0.0423*	0.0328	0.0177*	0.0268	?
Cc1nc(Nc2ccc(Cl)cc2Cl)sc1C(=O)Nc1ccccc1	-30.0	0.5	-4.5	3.65*	71.0*	0.0173	0.00463	0.027	0.00725	0.0159	0.0103
CCOc1ccc(CSCCNC(=S)Nc2ccc(OC)cc2)cc1	.	.	.	-0.496	.	.	.	.	.	.	.
CCOC(=O)c1c(C)c(C(=O)NCc2ccccn2)c(C)n1CC	-32.5	0.7	-9.4	8.33*	-12.7	0.00622	0.00468	0.0318	0.00709	0.0193	0.0106
